Test results reported in ChEMBL document CHEMBL1126043, “Novel thiazolidine-2,4-diones as potent euglycemic agents” (1992).

Legend:
Mus musculus [1] = assay: In vivo euglycemic activity of the compound (administered by oral gavage) in C57/6J-ob/ob mice is measured by normalization of blood glucose levels at a dose of 0.25(mg/kg); type: functional
In short: (§1)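 Mice bled from retro-orbital sinus into tubes with 2% sodium heparin for baseline glucose, then dosed by oral gavage once daily for 4 days in 0.25% (w/v) methylcellulose in water, no pH adjustment (0.1 mL per 20 g). Bled 24 h after fourth dose. Samples centrifuged 2 min at 10000g. Plasma glucose measured by hexokinase UV method. Results scaled to vehicle (0%) and ciglitazone 50 mg/kg (100%).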

Mus musculus [2] = assay: In vivo euglycemic activity (administered by oral gavage) in C57/6J-ob/ob mice by normalization of blood glucose levels at a dose of 1 mg/kg.; type: functional; in short: as §1
Mus musculus [3] = assay: In vivo euglycemic activity (administered by oral gavage) in C57/6J-ob/ob mice by normalization of blood glucose levels at a dose of 0.5 mg/kg.; type: functional; in short: as §1
Mus musculus [4] = assay: In vivo euglycemic activity of the compound (administered by oral gavage) in C57/6J-ob/ob mice is measured by normalization of blood glucose levels at a dose of 0.1(mg/kg); type: functional; in short: as §1
Mus musculus [5] = assay: In vivo euglycemic activity (administered by oral gavage) in C57/6J-ob/ob mice by normalization of blood glucose levels at a dose of 10 mg/kg.; type: functional; in short: as §1
Mus musculus [6] = assay: In vivo euglycemic activity of the compound (administered by oral gavage) in C57/6J-ob/ob mice is measured by normalization of blood glucose levels at a dose of 5(mg/kg)
Mus musculus [7] = assay: In vivo euglycemic activity of the compound (administered by oral gavage) in C57/6J-ob/ob mice is measured by normalization of blood glucose levels at a dose of 0.05(mg/kg); type: functional; in short: as §1
Mus musculus [8] = assay: In vivo euglycemic activity of the compound (administered by oral gavage) in C57/6J-ob/ob mice is measured by normalization of blood glucose levels at a dose of 10(mg/kg).; type: functional; in short: as §1
Mus musculus [9] = assay: In vivo euglycemic activity of the compound (administered by oral gavage) in C57/6J-ob/ob mice is measured by normalization of blood glucose levels at a dose of 1(mg/kg).; type: functional; in short: as §1
Mus musculus [10] = assay: In vivo euglycemic activity (administered by oral gavage) in C57/6J-ob/ob mice measured by normalization of blood glucose levels at a dose of 5 mg/kg.; type: functional
Mus musculus [11] = assay: In vivo euglycemic activity of the compound (administered by oral gavage) in C57/6J-ob/ob mice is measured by normalization of blood glucose levels at a dose of 25(mg/kg); type: functional; in short: as §1
Mus musculus [12] = assay: In vivo euglycemic activity of the compound (administered by oral gavage) in C57/6J-ob/ob mice is measured by normalization of blood glucose levels at a dose of 50(mg/kg); type: functional
Mus musculus [13] = assay: In vivo euglycemic activity of the compound (administered by oral gavage) in C57/6J-ob/ob mice is measured by normalization of blood glucose levels at a dose of 2.5(mg/kg); type: functional; in short: as §1

SMILES | Normalization (Mus musculus [1]) | Normalization (Mus musculus [2]) | Normalization (Mus musculus [3]) | Normalization (Mus musculus [4]) | also measured
Cc1oc(-c2ccc(C(F)(F)F)cc2)nc1CCC(=O)c1ccc(CC2SC(=O)NC2=O)cc1 (configuration not stated) | 81% | 86% | 69% | 88% | –
COc1ccccc1/C=C/C(=O)c1ccc(CC2SC(=O)NC2=O)cc1 (configuration not stated) | – | – | – | – | Normalization (Mus musculus [5]): 66%; Normalization (Mus musculus [6]): 50%
Cc1oc(-c2ccccc2)nc1CCC(O)c1ccc(CC2SC(=O)NC2=O)cc1 (configuration not stated) | 85% | – | 100% | 93% | Normalization (Mus musculus [7]): 72%
Cc1ccc(-c2nc(CCC(=O)c3ccc(CC4SC(=O)NC4=O)cc3)c(C)o2)o1 (configuration not stated) | 87% | – | 68% | 47% | –
COc1c(C)cc(-c2nc(CCC(=O)c3ccc(CC4SC(=O)NC4=O)cc3)c(C)o2)cc1C (configuration not stated) | – | 100% | 100% | 75% | –
O=C1NC(=O)C(Cc2ccc(C(=O)COc3ccccc3)cc2)S1 (configuration not stated) | – | – | – | – | Normalization (Mus musculus [8]): 7%
Cc1oc(-c2ccccc2)nc1C/C=C/c1ccc(CC2SC(=O)NC2=O)cc1 (configuration not stated) | 74% | – | 84% | 29% | –
Cc1oc(-c2ccccc2)nc1CCC(=O)c1ccc(/C=C2\SC(=O)NC2=O)cc1 | – | 84% | 81% | 43% | –
Cc1ccc(-c2nc(CCC(=O)c3ccc(CC4SC(=O)NC4=O)cc3)c(C)o2)cc1 (configuration not stated) | 15% | – | 47% | – | Normalization (Mus musculus [9]): 47%
O=C1NC(=O)C(Cc2ccc3c(c2)CCC(Cc2ccccc2)C3=O)S1 (configuration not stated) | – | – | – | – | Normalization (Mus musculus [5]): 54%; Normalization (Mus musculus [10]): 39%; Normalization (Mus musculus [11]): 47%
CC1(COc2ccc(CC3SC(=O)NC3=O)cc2)CCCCC1 (configuration not stated) [CIGLITAZONE] | – | – | – | – | Normalization (Mus musculus [12]): 100%
Cc1oc(-c2ccccc2)nc1CCC(=O)c1ccc(CC2SC(=O)NC2=O)cc1 (configuration not stated) [DARGLITAZONE] | 88% | 100% | 97% | 83% | Normalization (Mus musculus [5]): 100%; Normalization (Mus musculus [10]): 100%; Normalization (Mus musculus [13]): 88%
